Measurements as given in PubChem BioAssay.
Inconclusive results are not listed.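 Rule for the calls, unless noted: active = growth inhibition above 25% in both replicates, a cutoff set 3 SD above the mean; inconclusive = above 25% in only one replicate; inactive = the rest.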

Legend:
[1] = S. cerevisiae growth inhibition in permissive medium (OD615), pilot counter-assay for S. cerevisiae lifespan shortening project, permissive growth control (AID 705); settings: OD615, 24 h, at 10 µM, hits give high values
Method in brief: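 assay system = Saccharomyces cerevisiae strain carrying genetically modified DeaD replicative-lifespan system | medium = SC raffinose/galactose permissive medium | dosing = 10 µM single dose, 0.25% DMSO | schedule = 24 h compound exposure at 30 °C after 4 h pre-growth | measured by = OD at 615 nm | read-out basis = growth inhibition from lowered OD615 after 24 h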

[2] = S. cerevisiae growth inhibition in restrictive medium, OD615, pilot screen, restrictive growth control, yeast lifespan reduction project (AID 706;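 active = growth inhibition above a set limit, 3 SD over mean compound inhibition, in both replicates, cut at about 43% in these data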;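 note: modified DeaD lifespan yeast strain shifted to restrictive glucose medium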); settings: OD615, 48 h, at 10 µM, hits give high values
Method in brief: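 Buffer or medium: CSMM-D glucose medium. Material: genetically modified Saccharomyces cerevisiae, DeaD replicative lifespan assay strain. Times: 48 h compound exposure at 30 °C. Measured by: optical density at 615 nm.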

[3] = doxorubicin toxicity protection in MRP-1 cells – H69AR cells, CellTiter-Glo, duplicate, MRP-1 activator project, pilot screen (AID 807;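 active = viability increase at or above a cutoff of the median across tested compounds plus 3 SD, cut at about 8.5% in these data, passing the limit was not always enough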;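 note: compound pretreatment 18-22 h then 72 h combined with doxorubicin; 0% = doxorubicin alone and 100% = vehicle without doxorubicin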); settings: H69AR viability with doxorubicin, CellTiter-Glo luminescence; at 10 µM; hits give high values
[4] = viability of HCT116 without oncogenic beta-catenin – human colon tumor cells, pilot screen (AID 823;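 active = cell viability at or below a set limit in both duplicate runs, the limit being the all-compound median minus 4 SD, cut at about 23% in these data, passing the limit was not always enough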;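 note: 0% = wells killed by 20 µM Hyamine and 100% = untreated DMSO cell wells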); settings: HCT116 beta-catenin knockout viability, CellTiter-Glo, 60 h; at 10 µM; hits give low values
[5] = viability of PTEN-null HCT116 cells – cell-based, HCT116 clonal line, CellTiter-Glo, pilot screen (AID 824;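 active = viability at or below 27.92% in each of two runs, the all-compound median minus 4 SD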;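 note: 0% = 20 µM Hyamine control and 100% = vehicle cell control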); settings: HCT116 PTEN-deleted viability, 60 h, at 10 µM, hits give low values
[6] = RAM pathway blockade in budding yeast – dse1pr::URA3 reporter, 5-FOA selection, pilot screen (AID 869;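 active = inhibition over a set limit, the all-compound mean plus 3 SD, in both replicate runs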;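 note: 0% = DMSO wells with no growth and 100% = 10 µM 1-NA-PP1 with full growth; RAM network block rescues cells from 5-FOA so hits raise OD615 growth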); settings: S. cerevisiae dse1pr::URA3 5-FOA growth, OD615, 2 d; at 10 µM; hits give high values; strain carries analog-sensitive mutant Cbk1 kinase
[7] = RAM signaling pathway blockade in yeast – S. cerevisiae, Pdr1DBD-CYC8 efflux-inhibited sensitized strain, primary screen (AID 1298;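 active = RAM network inhibition above 8.4% in each of two replicates, 3 SD over the compound average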;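 note: 0% = DMSO untreated cells without growth and 100% = 10 µM 1-NA-PP1 full growth; higher means more yeast growth rescued from 5-FOA killing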); settings: S. cerevisiae cbk1-as DSE1-URA3 strain, 5-FOA growth OD615, 2 d; at 50 µM; hits give high values

CCCOc1ccc(C2c3c(oc4cc(C)c(C)cc4c3=O)C(=O)N2CCCN2CCOCC2)cc1 (stereo not given)
inactive: growth inhibition [1] 8% | growth inhibition [2] 1.72% | viability increase [3] -2.28% | viability [4] 81.9% | viability [5] 89% | inhibition [6] 0.075% | RAM network inhibition [7] 0.73%

CCOC(=O)c1nnc2cc(-c3ccccc3)nn2c1C
inactive: growth inhibition [1] 3.76% | growth inhibition [2] 16% | viability increase [3] 0.86% | viability [4] 93.6% | viability [5] 95.3% | inhibition [6] 1.5% | RAM network inhibition [7] 0.86%

Cc1ccc2cc(-c3noc(C4CCCCC4)n3)c(=O)[nH]c2c1
inactive: growth inhibition [1] -10.9% | growth inhibition [2] -13% | viability increase [3] -2.36% | viability [4] 112% | viability [5] 104% | inhibition [6] 3.56% | RAM network inhibition [7] 4.76%

Cc1nc2sc(C(c3ccccc3)N3CCN(CCO)CC3)c(O)n2n1 (stereo not given)
inactive: growth inhibition [1] -5.65% | growth inhibition [2] -2.6% | viability increase [3] -1.6% | viability [4] 106% | viability [5] 98.6% | inhibition [6] 1.32% | RAM network inhibition [7] 4.51%

O=C(CN1CCN(C2CCCCC2)CC1)c1ccc2cc[nH]c2c1
inactive: growth inhibition [1] 5.4% | growth inhibition [2] 2.7% | viability increase [3] -3.56% | viability [4] 94% | viability [5] 85.7% | inhibition [6] 1.9% | RAM network inhibition [7] -1.26%

CCOc1ccc(NC2CCN(C(C)=O)CC2)cc1
inactive: growth inhibition [1] -12.8% | growth inhibition [2] -7.46% | viability increase [3] 0.27% | viability [4] 95.2% | viability [5] 97% | inhibition [6] 0.625% | RAM network inhibition [7] 6.44%

O=C(NCc1ccc(F)cc1)c1cnc2n(c1=O)CCS2
inactive: growth inhibition [1] -2.45% | growth inhibition [2] -2.23% | viability increase [3] 2.85% | viability [4] 101% | viability [5] 102% | inhibition [6] 0.54% | RAM network inhibition [7] -0.84%

O=C(O)CCC(=O)NCc1ccc2[nH]c3c(c2c1)CCCC3
inactive: growth inhibition [1] -13.2% | growth inhibition [2] 3.53% | viability increase [3] 0.95% | viability [4] 101% | viability [5] 96.5% | inhibition [6] 1.51% | RAM network inhibition [7] 4.69%

CCOC(=O)c1sc(NC(=O)C2CC2)cc1C
inactive: growth inhibition [1] -9.29% | growth inhibition [2] -0.985% | viability increase [3] 0.54% | viability [4] 99.5% | viability [5] 89.4% | inhibition [6] 2.37% | RAM network inhibition [7] 0.98%

CN(C)S(=O)(=O)c1ccc(C(=O)Nc2ccc(Cl)cc2)cc1
inactive: growth inhibition [1] -3.1% | growth inhibition [2] -5.55% | viability increase [3] -1.63% | viability [4] 77.5% | viability [5] 88.8% | inhibition [6] 2.33% | RAM network inhibition [7] 3.74%

O=C(C1COc2ccccc2O1)N1CCn2c(nc3ccccc32)C1 (stereo not given)
inactive: growth inhibition [1] -13.1% | growth inhibition [2] -3.57% | viability increase [3] -2.64% | viability [4] 106% | viability [5] 92% | inhibition [6] 1.85% | RAM network inhibition [7] 4.61%

O=C(CCCc1ccccc1)NCCN1CCOCC1
inactive: growth inhibition [1] -12.1% | growth inhibition [2] -5.57% | viability increase [3] 1.56% | viability [4] 104% | viability [5] 97.9% | inhibition [6] 0.795% | RAM network inhibition [7] 2.4%

COc1ccc(-n2nc3c(c2NC(=O)C24CC5CC(CC(C5)C2)C4)CS(=O)C3)cc1 (stereo not given)
inactive: growth inhibition [1] 1.36% | growth inhibition [2] 9.3% | viability increase [3] -0.78% | viability [4] 97.2% | viability [5] 93.5% | inhibition [6] -0.08% | RAM network inhibition [7] -1.31%

c1ccc(CN2CCN(c3nc4ccccc4n4cnnc34)CC2)cc1
inactive: growth inhibition [1] -4.76% | growth inhibition [2] -16.2% | viability increase [3] -1.7% | viability [4] 94.8% | viability [5] 86% | inhibition [6] 0.625% | RAM network inhibition [7] 2.12%

O=C(CCS(=O)(=O)c1cccc2nonc12)NC1CCCCCC1
inactive: growth inhibition [1] -7.86% | growth inhibition [2] -9.46% | viability increase [3] -4.43% | viability [4] 86.7% | viability [5] 84.5% | inhibition [6] 0.855% | RAM network inhibition [7] 0.93%
